Results from ChEMBL document CHEMBL4219052, “Synthesis and biological evaluation of 6-substituted-5-fluorouridine ProTides” (Bioorg Med Chem, 2018).

Key:
MCF7 = experiment: Cytotoxicity against human MCF7 cells after 72 hrs by MTS assay; assay type: functional, cell-based; details: MCF7, 72 h
Outline: (§1)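 Commercial screen: tumour cells seeded at 0.5 to 100 x 10³ cells/well the day before dosing, then exposed 72 h to compound in duplicate, 9 serial 3.16-fold dilutions from 198 µM top concentration. MTS added for a further 4 h at 37 °C, absorbance read; IC50 taken as 50% inhibition of viability by curve fitting.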

HEL 92.1.7 = experiment: Cytotoxicity against human HEL 92.1.7 cells after 72 hrs by MTS assay; assay type: functional, cell-based; details: HEL 92.1.7, 72 h; outline: as §1
[1] = Cytotoxicity against human Hs445 cells after 72 hrs by MTS assay; assay type: functional, cell-based; details: Hs 445, 72 h; outline: as §1
SW-620 = experiment: Cytotoxicity against human SW620 cells after 72 hrs by MTS assay; assay type: functional, cell-based; details: SW-620, 72 h; outline: as §1
Chikungunya virus = experiment: Antiviral activity against Chikungunya virus infected in African green monkey Vero cells assessed as reduction in virus-induced cytopathic effect pretreated for 1 hr followed by viral infection measured after 3 days by crystal violet staining based assay; assay type: functional, organism-based
[2] = Cytotoxicity against African green monkey Vero cells measured after 3 days by CelltiterGlo luminescence assay; assay type: cell-based; details: chlorocebus sabaeus
Outline: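 Vero cells seeded and left overnight; growth medium then replaced by serial compound dilutions, added in triplicate; medium-only wells defined 0% cytotoxicity. On day 3 cells were lysed and ATP content measured by luciferase luminescence (CellTiter-Glo); CC50 obtained from a 4-PL curve fit.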

RL = experiment: Cytotoxicity against human RL cells after 72 hrs by MTS assay; assay type: functional, cell-based; outline: as §1
MIA PaCa-2 = experiment: Cytotoxicity against human MIAPaCa2 cells after 72 hrs by MTS assay; assay type: functional, cell-based; details: MIA PaCa-2, 72 h; outline: as §1
MV4-11 = experiment: Cytotoxicity against human MV411 cells after 72 hrs by MTS assay; assay type: functional, cell-based; details: MV4-11, 72 h; outline: as §1
[3] = target: T1, Orotidine 5'-phosphate decarboxylase (Saccharomyces cerevisiae S288c, UniProt P03962); experiment: Inhibition of yeast ODCase
T1 sequence (P03962 whole entry): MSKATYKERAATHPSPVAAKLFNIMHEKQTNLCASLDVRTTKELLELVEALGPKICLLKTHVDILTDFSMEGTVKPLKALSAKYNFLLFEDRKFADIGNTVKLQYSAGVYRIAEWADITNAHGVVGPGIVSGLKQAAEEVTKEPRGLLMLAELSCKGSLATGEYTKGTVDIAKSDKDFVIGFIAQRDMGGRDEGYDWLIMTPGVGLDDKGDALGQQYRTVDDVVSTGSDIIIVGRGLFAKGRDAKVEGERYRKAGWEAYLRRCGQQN

[4] = target: Orotidine 5'-phosphate decarboxylase (Methanobacterium thermoautotrophicum, UniProt O26232); experiment: Inhibition of Methanobacterium thermoautotrophicum ODCase; design: species or system Methanothermobacter thermautotrophicus
Chain of Orotidine 5'-phosphate decarboxylase (Methanobacterium thermoautotrophicum, UniProt O26232) (O26232 whole entry): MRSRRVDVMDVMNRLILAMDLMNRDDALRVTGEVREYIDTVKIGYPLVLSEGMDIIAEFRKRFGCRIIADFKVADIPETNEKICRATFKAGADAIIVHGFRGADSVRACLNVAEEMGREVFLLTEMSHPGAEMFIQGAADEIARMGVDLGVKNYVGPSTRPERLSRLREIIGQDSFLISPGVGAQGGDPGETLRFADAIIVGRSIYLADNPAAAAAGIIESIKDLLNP

[5] = target: T2, Uridine 5'-monophosphate synthase (Homo sapiens, UniProt P11172); experiment: Inhibition of human ODCase
T2 sequence (P11172 whole entry): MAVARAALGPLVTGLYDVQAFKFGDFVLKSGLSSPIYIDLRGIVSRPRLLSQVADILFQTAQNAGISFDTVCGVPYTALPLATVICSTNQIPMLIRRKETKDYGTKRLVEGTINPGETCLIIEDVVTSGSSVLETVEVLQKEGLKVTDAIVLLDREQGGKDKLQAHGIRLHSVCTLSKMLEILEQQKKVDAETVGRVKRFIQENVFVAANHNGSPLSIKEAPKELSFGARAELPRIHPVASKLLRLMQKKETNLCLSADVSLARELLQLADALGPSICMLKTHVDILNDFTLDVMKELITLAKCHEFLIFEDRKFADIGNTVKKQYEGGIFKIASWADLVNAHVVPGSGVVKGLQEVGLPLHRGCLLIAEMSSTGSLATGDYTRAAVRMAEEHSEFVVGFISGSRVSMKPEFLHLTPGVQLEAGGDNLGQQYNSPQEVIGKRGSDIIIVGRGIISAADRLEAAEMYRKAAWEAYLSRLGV

CCc1c(F)c(=O)[nH]c(=O)n1[C@@H]1O[C@H](COP(=O)(N[C@@H](C)C(=O)OCc2ccccc2)Oc2cccc3ccccc23)[C@@H](O)[C@H]1O (stereo not given in full)
IC50 (MCF7): > 50 µM | IC50 (HEL 92.1.7): > 50 µM | IC50 [1]: 10 µM | IC50 (SW-620): 12 µM | EC50 (Chikungunya virus): > 50 µM | CC50 at 72 h [2]: 53.1 µM | IC50 (RL): 27 µM

C[C@H](NP(=O)(OC[C@H]1O[C@@H](n2c(N=[N+]=[N-])c(F)c(=O)[nH]c2=O)[C@H](O)[C@@H]1O)Oc1cccc2ccccc12)C(=O)OCc1ccccc1 (stereo not given in full)
IC50 (MCF7): 44 µM | IC50 (HEL 92.1.7): 29 µM | IC50 [1]: 15 µM | IC50 (MIA PaCa-2): 27 µM | IC50 (SW-620): 28 µM | EC50 (Chikungunya virus): > 200 µM | CC50 at 72 h [2]: 81.8 µM | IC50 (RL): 12 µM | IC50 (MV4-11): 6.3 µM

C[C@H](NP(=O)(OC[C@H]1O[C@@H](n2c(N=[N+]=[N-])c(F)c(=O)[nH]c2=O)[C@H](O)[C@@H]1O)Oc1ccccc1)C(=O)OCc1ccccc1 (stereo not given in full)
IC50 (MCF7): 20 µM | IC50 (HEL 92.1.7): 17 µM | IC50 [1]: 23 µM | IC50 (MIA PaCa-2): 22 µM | IC50 (SW-620): 13 µM | IC50 (RL): 21 µM | IC50 (MV4-11): 8 µM

CCOC(=O)[C@H](C)NP(=O)(OC[C@H]1O[C@@H](n2c(N=[N+]=[N-])c(F)c(=O)[nH]c2=O)[C@H](O)[C@@H]1O)Oc1ccccc1 (stereo not given in full)
IC50 (MCF7): > 50 µM | IC50 (HEL 92.1.7): > 50 µM | IC50 [1]: 44 µM | IC50 (MIA PaCa-2): > 50 µM | IC50 (SW-620): > 50 µM | IC50 (RL): > 50 µM | IC50 (MV4-11): > 50 µM

C[C@H](NP(=O)(OC[C@H]1O[C@@H](n2c(I)c(F)c(=O)[nH]c2=O)[C@H](O)[C@@H]1O)Oc1cccc2ccccc12)C(=O)OCc1ccccc1 (stereo not given in full)
IC50 (MCF7): 3.93 µM | IC50 (HEL 92.1.7): 0.4 µM | IC50 [1]: 0.71 µM | IC50 (MIA PaCa-2): 0.63 µM | IC50 (SW-620): 0.52 µM | IC50 (RL): 0.4 µM | IC50 (MV4-11): 0.08 µM

Cc1c(F)c(=O)[nH]c(=O)n1[C@@H]1O[C@H](CO)[C@@H](O)[C@H]1O
IC50 (MCF7): 5.4 µM | IC50 (HEL 92.1.7): 14 µM | IC50 [1]: 7 µM | IC50 (MIA PaCa-2): 12 µM | IC50 (SW-620): 8.5 µM | EC50 (Chikungunya virus): > 200 µM | CC50 at 72 h [2]: 9.04 µM | IC50 (RL): 16 µM | IC50 (MV4-11): 2 µM

O=c1[nH]c(=O)n([C@@H]2O[C@H](CO)[C@@H](O)[C@H]2O)c(I)c1F
IC50 (MCF7): 0.67 µM | IC50 (HEL 92.1.7): 0.1 µM | IC50 [1]: 0.38 µM | IC50 (MIA PaCa-2): 0.02 µM | IC50 (SW-620): 0.5 µM | IC50 (RL): 0.1 µM | IC50 (MV4-11): 0.04 µM

CCc1c(F)c(=O)[nH]c(=O)n1[C@@H]1O[C@H](CO)[C@@H](O)[C@H]1O
IC50 (MCF7): > 50 µM | IC50 (HEL 92.1.7): > 50 µM | IC50 [1]: > 50 µM | IC50 (SW-620): > 50 µM | EC50 (Chikungunya virus): > 200 µM | CC50 at 72 h [2]: > 200 µM | IC50 (RL): > 50 µM

[N-]=[N+]=Nc1c(F)c(=O)[nH]c(=O)n1[C@@H]1O[C@H](CO)[C@@H](O)[C@H]1O
IC50 (MCF7): 6 µM | IC50 (HEL 92.1.7): 10 µM | IC50 [1]: 14 µM | IC50 (MIA PaCa-2): 11 µM | IC50 (SW-620): 8 µM | EC50 (Chikungunya virus): > 200 µM | CC50 at 72 h [2]: 47 µM | IC50 (RL): 10 µM | IC50 (MV4-11): 6.6 µM

O=c1cnn([C@@H]2O[C@H](CO)[C@@H](O)[C@H]2O)c(=O)[nH]1 [6-AZAURIDINE]
Ki [3]: 0.064 µM | EC50 (Chikungunya virus): 0.468 µM | CC50 at 72 h [2]: > 10 µM | Ki [4]: 11 µM

NC(=O)c1[nH]nc([C@@H]2O[C@H](CO)[C@@H](O)[C@H]2O)c1O [PYRAZOFURIN]
Ki [5]: 0.017 µM | Ki [4]: 6.2 µM
